# INS-1E ATP HTS: protection of INS-1E cells from cytokine death, primary screen, ATP luminescence, single point. protection from cytokine-induced ATP loss, % at 10 µM. 20,000 tested, 0.1% active. INS-1E cytokine-induced death, 48 h; normalised: neutral wells 0, positive control 100;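 active = mean replicate protection from cytokine-induced ATP loss at least 50% and at least 75% of replicates each reaching 50%; inconclusive = meets only one of the two criteria, mean or replicate share; inactive = fails both the mean and replicate share criteria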
#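 Material: INS-1E rat cells; Quantity: 8000 cells/well; Buffer or medium: phenol-red-free RPMI with 5% fetal bovine serum; Probe or stimulus: cytokine cocktail of IFN-γ, TNF-α and IL-1β; Compound dosing: single test concentration per compound, delivered by pin transfer; Incubation: 48 h co-treatment, 10 min post-lysis read; Signal: CellTiter-Glo luminescence.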
# A1 apoptosis 2: A1 inhibitors via caspase activation, primary screen, cell-based, luminescence, HTS, two replicates; MEF A1-2A-BIM cells, caspase-Glo luminescence, 3 h; percent of clofoctol response, DMSO zero; caspase activation, % (test concentration not listed); 24,000 tested, under 10 active; AID 2465, 2010; in the data active = caspase activation above about 5.9%; inconclusive = no clear call, values can overlap the other calls; inactive = below about 2.2%
#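 Material: mouse embryonic fibroblasts co-expressing A1 and BIM (A1-2A-BIM), primed for A1 dependence / Quantity: 2500 cells/well / Buffer or medium: RPMI-1640 growth medium with 10% FBS / Doses: 50 nL compound per well, pinned / Schedule: 3 h compound exposure at 37 °C / Signal: Caspase-Glo luminescence (DEVD substrate) / Measure: Caspase-3/7 activation, seen as rise in luminescence signal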
# T cruzi intra: inhibitors of intracellular Trypanosoma cruzi, primary screen, cell-based, plate reader, single point, set 2. activity score (inhibition), % at 5.01 µM. intracellular Trypanosoma cruzi in host cells. AID 651903, 2012. 22,000 tested, 4.9% active; in the data active = activity score above about 55%; inconclusive = no clear call, values can overlap the other calls;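 note: parasites and compound incubated about four days before reading; 0% = median of neutral control wells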
# The depositor's hits bear a star; ? = inconclusive; . = no result given. The sample as a whole holds a higher share of hits than the screen did.
SMILES,INS-1E ATP HTS,A1 apoptosis 2,T cruzi intra
CC(C)=CCC[C@@H](C)C/C=N/NC(=O)CCCCC(=O)NO,3,0,14
C[C@H]1CN([C@@H](C)CO)C(=O)c2cccc(NC(=O)Nc3ccc(C(F)(F)F)cc3)c2O[C@H]1CN(C)Cc1ccc2c(c1)OCO2,-34,.,85*
C=CCOC(=O)[C@H]1[C@@H]2C(=O)O[C@@H](c3ccccc3)[C@@H](c3ccccc3)N2[C@@H](c2ccc(OCCOC(=O)[C@@H]3C[C@@H]4C(=O)N[C@@H](CCCCNC(C)=O)C(=O)N4[C@@H]3c3ccc(O)cc3)cc2)[C@]12C(=O)Nc1ccc(I)cc12,.,0,.
Cc1ccc(S(=O)(=O)Nc2ccc3c(c2)CC(=O)N([C@@H](C)CO)C[C@@H](C)[C@@H](CN(C)Cc2ccc(-c4ccccc4)cc2)O3)cc1,-9,-1,71*
C[C@@H]1CN([C@@H](C)CO)C(=O)c2cc(NS(=O)(=O)c3cccs3)ccc2O[C@H]1CN(C)C(=O)NC1CCCCC1,5,0,-5
COC(=O)[C@H](Cc1ccccc1)N1C(=O)O[C@H](Cc2ccccc2)[C@@H]1/C=C/C1CC1,.,0,.
COc1ccc(C#Cc2ccc3c(c2)[C@]2(C(=O)N3)[C@H](C(=O)NC[C@H](O)c3ccccc3)[C@H]3C(=O)O[C@H](c4ccccc4)[C@H](c4ccccc4)N3[C@@H]2c2ccc(OCCO)cc2)cc1,.,1,.
C[C@@H]1CCCCO[C@@H](CN(C)Cc2ccccc2)[C@@H](C)CN([C@@H](C)CO)C(=O)c2cc(NC(=O)Nc3ccc(C(F)(F)F)cc3)ccc2O1,.,1,.
COc1ccc(NC(=O)Nc2ccc3c(c2)CC(=O)N([C@H](C)CO)C[C@H](C)[C@H](CN(C)Cc2ccc(-c4ccccc4)cc2)O3)cc1,-36,0,15
O=C1O[C@@H](c2ccccc2)[C@@H](c2ccccc2)N2[C@@H](c3ccc(OCCO)cc3)[C@]3(C(=O)Nc4ccc(C#CC5(O)CCCCCC5)cc43)[C@@H](C(=O)NC[C@H](O)c3ccccc3)[C@H]12,.,1,.
Cc1ccc(/C=N/NC(=O)CCCCCC(=O)NO)o1,108*,.,7
O=C(NO)c1ccc(C(=O)N/N=C/c2ccc[nH]2)cc1,-4,.,-3
C[C@H](CO)N1C[C@H](C)[C@H](CN(C)S(=O)(=O)c2cccs2)Oc2ncc(C#Cc3ccc(C(F)(F)F)cc3)cc2C1=O,-21,-2,87*
O=C(NO)c1cccc(C(=O)N/N=C/c2cccc3ccccc23)c1,17,1,-20
Cc1ccc(S(=O)(=O)Nc2cccc3c2O[C@@H](CN(C)Cc2ccc(C(=O)Nc4ccccc4N)cc2)[C@@H](C)CN([C@@H](C)CO)C3=O)cc1,8,-1,64*
CC(C)(C)OC(=O)CC[C@@]12N=C(c3ccc(OCCCO)cc3)O[C@@H]1c1ccccc1N(CCS(=O)(=O)c1ccccc1)C2=O,.,-2,.
Cc1ccc(S(=O)(=O)Nc2ccc3c(c2)C(=O)N([C@H](C)CO)C[C@H](C)[C@H](CN(C)Cc2ccc(Cl)c(Cl)c2)OCCCC[C@@H](C)O3)cc1,-45,.,77*
N#Cc1ccc(/C=N/NC(=O)c2cccc(C(=O)NO)c2)cc1,3,-1,-6
Cc1noc(C)c1S(=O)(=O)N(C)C[C@H]1Oc2ccc(NC(=O)Nc3ccc(C(F)(F)F)cc3)cc2CC(=O)N([C@@H](C)CO)C[C@H]1C,1,-1,66*
C[C@@H]1CN([C@@H](C)CO)C(=O)c2cc(NS(=O)(=O)c3ccc(Cl)cc3)ccc2O[C@@H](C)CCCCO[C@@H]1CN(C)C(=O)Nc1cccc2ccccc12,.,0,.
C[C@@H]1CN([C@H](C)CO)C(=O)c2cccc(NS(=O)(=O)c3ccc(F)cc3)c2O[C@H]1CN(C)Cc1ccc(-c2ccccc2)cc1,5,.,6
CCn1c2ccccc2c2cc(/C=N/NC(=O)CCCCCCC(=O)Nc3ccccc3O)ccc21,-12,.,16
C[C@H]1CN([C@@H](C)CO)C(=O)c2cccc(NC(=O)c3ccc(-c4nccs4)cc3)c2O[C@@H]1CN(C)Cc1ccc(C(=O)Nc2ccccc2N)cc1,25,.,75*
[N-]=[N+]=Nc1ccccc1C[C@@]1(C(=O)NCC(O)CO)N=C(c2ccc(OCCCO)cc2)O[C@@H]1c1ccccc1 (stereo not given in full),.,-1,.
O=C1N(CCS(=O)(=O)c2ccccc2)Cc2ccccc2[C@@H]2OC(c3ccc(OCCCO)cc3)=N[C@]12Cc1ccccc1,.,-1,.
C[C@@H]1CN([C@H](C)CO)C(=O)Cc2cc(NC(=O)Nc3ccc(F)cc3)ccc2O[C@@H]1CN(C)Cc1ccc(Oc2ccccc2)cc1,-53,0,71*
C[C@@H]1CN([C@H](C)CO)C(=O)Cc2cc(NC(=O)Nc3ccc4c(c3)OCO4)ccc2O[C@H]1CN(C)Cc1ccc(C(=O)Nc2ccccc2N)cc1,.,-1,.
NC(=O)[C@@H]1[C@H]2C(=O)O[C@H](c3ccccc3)[C@H](c3ccccc3)N2[C@H](c2ccc(O)cc2)[C@@]12C(=O)Nc1ccc(C#CCCO)cc12,.,1,.
